# Assay results of several laboratories.
# Compare with care: the assays were run in different laboratories.
# TACR1: Substance-P receptor (TACR1, Homo sapiens, UniProt P25103)
# Trypanothione synthetase: Trypanothione synthetase (Trypanosoma cruzi, UniProt Q9GT49)
# Tmem97: Sigma intracellular receptor 2 (Tmem97, Rattus norvegicus, UniProt Q5U3Y7)
# MMP3: Stromelysin-1 (MMP3, Homo sapiens, UniProt P08254)
# HTR2C: 5-hydroxytryptamine receptor 2C (HTR2C, Homo sapiens, UniProt P28335)
# dxs: 1-deoxy-D-xylulose-5-phosphate synthase (dxs, Deinococcus radiodurans, UniProt Q9RUB5)
# MTNR1A: Melatonin receptor type 1A (MTNR1A, Homo sapiens, UniProt P48039)
# EAPA: Endothiapepsin (EAPA, Cryphonectria parasitica, UniProt P11838)
Compound,target,assay,conditions,inhibition
O=C(c1ccc(Cl)cc1)N(Cc1ccccc1)C1CCCCC1,TACR1,cell-free assay,10 µM,15.1%
CCN(CC)C(=O)CN1C(=O)Cc2c([nH]c3ccc(Br)cc23)-c2ccc(Cl)cc21,Trypanothione synthetase,"enzyme activity, inhibitor, absorbance",30 µM,7.8%
COc1cc2c(cc1OC)CN(C(C)CCc1ccc(O)cc1)CC2 (stereo not shown),Tmem97,"ligand displacement, radioligand",0.1 µM,94%
O=C(O)c1ccc(C(=O)O)nc1,MMP3,"enzyme activity, inhibitor","1 mM, pH 6",> 80%
CC(C)(C)NC(=O)CN1C(=O)Cc2c([nH]c3ccc(Br)cc23)-c2ccc(Cl)cc21,Trypanothione synthetase,"enzyme activity, inhibitor, absorbance",30 µM,5.8%
CCN(CC)c1ccc(C2Nc3ccc(C(=O)c4ccccc4)cc3NC3=C2C(=O)CC(C)(C)C3)cc1 (stereo not shown),HTR2C,"ligand displacement, radioligand",10 µM,5%
O=C(O)c1ncccc1O,MMP3,"enzyme activity, inhibitor","1 mM, pH 6",~50%
O=C(c1ccc(F)cc1)N(Cc1ccccc1)C1CCCCC1,"B2 bradykinin receptor (BDKRB2, Homo sapiens, UniProt P30411)",cell-free assay,10 µM,-3%
O=C(COc1ccc(Cl)cc1Cl)N/N=C/c1c[nH]c2ccccc12,dxs,"enzyme activity, inhibitor",200 µM,45.3%
Ic1cccc2cnccc12,"NMNAT1 (Homo sapiens, UniProt Q9HAN9)","enzyme activity, inhibitor",10 µM,-3%
CCN(Cc1ccccc1C(F)(F)F)C(=O)C1CCN(S(=O)(=O)c2ccc3[nH]ncc3c2)CC1,MTNR1A,"ligand displacement, radioligand",10 µM,34%
CC(Cc1ccc(C(C)(C)C)cc1)C(NN)c1nnnn1Cc1ccc2c(c1)OCO2 (stereo not shown),EAPA,"enzyme activity, inhibitor",200 µM,95.3%
O=C(CN1C(=O)Cc2c([nH]c3ccc(Br)cc23)-c2ccc(Cl)cc21)Nc1ncco1,Trypanothione synthetase,"enzyme activity, inhibitor, absorbance",30 µM,6.9%
CCCNc1nc2ccccc2n1Cc1ccc(Cl)cc1,HTR2C,"ligand displacement, radioligand",10 µM,80%
CN(C)C1CCN(CC#Cc2nn(C3CCCC3)c3nc(NCc4ccccc4)ncc23)C1 (stereo not shown),"Serine/threonine-protein kinase PLK1 (PLK1, Homo sapiens, UniProt P53350)","enzyme activity, inhibitor, FRET",10 µM,-5%
N#Cc1cc(Cn2c(N3CCCC3)nc3ccccc32)ccc1F,HTR2C,"ligand displacement, radioligand",10 µM,14.4%
NNC(CCc1ccccc1)c1nnnn1Cc1ccc2c(c1)OCO2 (stereo not shown),EAPA,"enzyme activity, inhibitor",200 µM,36.3%
CCOC(=O)CN1C(=O)Cc2c([nH]c3ccc(Br)cc23)-c2ccc(Cl)cc21,Trypanothione synthetase,"enzyme activity, inhibitor, absorbance",30 µM,19.1%
NNC(COCc1ccccc1)c1nnnn1CC(=O)NCc1cccs1 (stereo not shown),EAPA,"enzyme activity, inhibitor",200 µM,51.9%
O=C(CN1C(=O)Cc2c([nH]c3ccc(Br)cc23)-c2ccc(Cl)cc21)NCCN1CCNCC1,Trypanothione synthetase,"enzyme activity, inhibitor, absorbance",30 µM,7.9%
CCCCCC(NN)c1nnnn1Cc1ccc2c(c1)OCCO2 (stereo not shown),EAPA,"enzyme activity, inhibitor",200 µM,48.2%
C#CCOCCOCCOc1ccc2c3c1C1CCCC1N3CCNC2 (racemic),HTR2C,"ligand displacement, radioligand",10 µM,100%
O=C(CN1C(=O)Cc2c([nH]c3ccc(Br)cc23)-c2ccc(Cl)cc21)N1CCNCC1,Trypanothione synthetase,"enzyme activity, inhibitor, absorbance",30 µM,17.1%
CN(Cc1ccc(NC(=O)C2=Cc3cc(-c4ccc(OCCCCCCCF)cc4)ccc3CCC2)cc1)C1CCOCC1,Tmem97,"ligand displacement, radioligand",10 µM,17%
O=C1N=C(N2CCCCN2)S/C1=C\c1ccc(F)cc1O,MTNR1A,"ligand displacement, radioligand",10 µM,< 10%
Oc1ccc(-c2nnc(CCCOc3ccc(Cl)cc3Cl)o2)c(F)c1,dxs,"enzyme activity, inhibitor",120 µM,49.2%
CNC(=O)c1cc(Oc2ccc(NC(=O)Nc3ccc(Cl)c(C(F)(F)F)c3)cc2)ccn1,"Serine/threonine-protein kinase SIK1 (SIK1, Homo sapiens, UniProt P57059)","enzyme activity, inhibitor",0.3 µM,4%
CS(=O)(=O)O.c1cc2c(cc1C1CCCCC1)c1c3n2CCNC3CCC1 (stereo not shown),Trypanothione synthetase,"enzyme activity, inhibitor, absorbance",25 µM,28.9%
O=C(CN1C(=O)Cc2c([nH]c3ccc(Br)cc23)-c2ccc(Cl)cc21)NCCN1CCCCC1,Trypanothione synthetase,"enzyme activity, inhibitor, absorbance",30 µM,21.4%
C=CC1=C(C)C2=Cc3c(C=C)c(C)c4[n]3[Sn]([Cl])([Cl])[n]3c(c(C)c(CCC(=O)O)c3=CC3=NC(=C4)C(C)=C3CCC(=O)O)=CC1=N2,Trypanothione synthetase,"enzyme activity, inhibitor, absorbance",25 µM,18.7%
COc1cc(NC(C)=O)c(Cl)cc1C(=O)Nc1nccs1,TACR1,cell-free assay,10 µM,-2.9%
CC1CNc2c(cccc2S(=O)(=O)N[C@@H](CCCNC(=N)N)C(=O)N2CC[C@@H](C)C[C@@H]2C(=O)O)C1 (stereo partly shown),"Prothrombin (F2, Bos taurus, UniProt P00735)","enzyme activity, inhibitor, fluorescence",0.1 µg/mL,94%
Oc1cccc(Nc2nc(-c3ccc(F)cc3F)cs2)c1,TACR1,cell-free assay,10 µM,30%
NNC(CCc1ccccc1)c1nnnn1Cc1ccc2c(c1)OCCO2 (stereo not shown),EAPA,"enzyme activity, inhibitor",200 µM,42.5%
CC(C)(C)OC(=O)NCCNC(=O)CN1C(=O)Cc2c([nH]c3ccc(Br)cc23)-c2ccc(Cl)cc21,Trypanothione synthetase,"enzyme activity, inhibitor, absorbance",30 µM,38.5%
NNC(CCc1ccccc1)c1nnnn1CC(=O)NCc1cccs1 (stereo not shown),EAPA,"enzyme activity, inhibitor",200 µM,39.1%
O=C(Nc1ccc(S(=O)(=O)N2CCC(Cl)CC2)cc1)c1ccc([N+](=O)[O-])o1,TACR1,"ligand displacement, radioligand",10 µM,3%
